# Tests used:
# [1] = target: T1, ATP-dependent translocase ABCB1 (Homo sapiens, UniProt P08183); test: Inhibition of human MDR1 expressed in mouse NIH/3T3 cells assessed as inhibition of daunomycin efflux incubated for 30 mins by flow cytometry; assay type: cell-based, NIH3T3
# Procedure, shortened: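 Ki for DNM efflux. MDR1-G185 NIH-3T3 cells were incubated 30 min at 37 °C with DNM (2 μM) and varying compound concentrations, then read by flow cytometry. Fluorescence was converted to % P-gp inhibition, normalized to cells treated with 5 mM sodium orthovanadate (100%). Ki was fitted from I = (Imax × S)/(Ki + S). Mean ± SD of three independent experiments in triplicate.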
# [2] = Intrinsic cytotoxicity against mouse NIH/3T3 cells transfected with human MDR1 by MTT assay; assay type: ADME, cell-based, NIH3T3
# Procedure, shortened: (§1)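 Intrinsic cytotoxicity was measured by MTT in parental NIH-3T3 and MDR1-G185 cells. CC50 came from a four-parameter logistic fit. The top tested concentration was 60 μM, limited by DMSO toxicity, and growth at 60 μM is given as % of untreated control. Mean ± SD of three independent experiments in duplicate.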
# [3] = Intrinsic cytotoxicity against mouse NIH/3T3 cells by MTT assay; assay type: cell-based, NIH3T3; procedure, shortened: as §1
# [4] = Intrinsic cytotoxicity against mouse NIH/3T3 cells transfected with human MDR1 assessed as cell growth at 60 uM by MTT assay; assay type: ADME, cell-based, NIH3T3; conditions: read-out: Activity; procedure, shortened: as §1
# [5] = Intrinsic cytotoxicity against mouse NIH/3T3 cells assessed as cell growth at 60 uM by MTT assay; assay type: cell-based, NIH3T3; conditions: read-out: Activity; procedure, shortened: as §1
# [6] = target: T1, ATP-dependent translocase ABCB1; test: Inhibition of human MDR1 expressed in mouse NIH/3T3 cells assessed as reduction in daunomycin IC50 at 1 uM by MTT assay; assay type: cell-based; conditions: nih3t3, 1 µM
# Procedure, shortened: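 Parental NIH-3T3 and MDR1-G185 cells were grown in DMEM with 10% iFBS. They were exposed to increasing DNM or VLB (up to 500 ng/mL) with or without compound at fixed 1, 3 or 10 μM. Growth was read by MTT, and IC50 came from a four-parameter logistic fit. Mean ± SD of two independent experiments in triplicate.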
# [7] = target: T1, ATP-dependent translocase ABCB1; test: Inhibition of human MDR1 expressed in mouse NIH/3T3 cells assessed as reduction in daunomycin IC50 at 3 uM by MTT assay; assay type: cell-based; conditions: nih3t3, 3 µM
# Procedure, shortened: (§2)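 Parental NIH-3T3 and MDR1-G185 cells were grown in DMEM with 10% iFBS. They were exposed to increasing DNM or VLB (up to 500 ng/mL) with or without compound at fixed 1, 3 or 10 μM. Growth was read by MTT, and IC50 came from a four-parameter logistic fit. Reversal index = IC50 without compound / IC50 with compound in MDR1 cells. Mean ± SD of two independent experiments in triplicate.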
# [8] = target: T1, ATP-dependent translocase ABCB1; test: Inhibition of human MDR1 expressed in mouse NIH/3T3 cells assessed as reduction in daunomycin IC50 at 10 uM by MTT assay; assay type: cell-based; conditions: nih3t3, 10 µM; procedure, shortened: as §2
# [9] = target: T1, ATP-dependent translocase ABCB1; test: Inhibition of human MDR1 expressed in mouse NIH/3T3 cells assessed as reduction in vinblastine IC50 at 1 uM by MTT assay; assay type: cell-based; conditions: nih3t3, 1 µM; procedure, shortened: as §2
# [10] = target: T1, ATP-dependent translocase ABCB1; test: Inhibition of human MDR1 expressed in mouse NIH/3T3 cells assessed as reduction in vinblastine IC50 at 3 uM by MTT assay; assay type: cell-based; conditions: nih3t3, 3 µM; procedure, shortened: as §2
# [11] = target: T1, ATP-dependent translocase ABCB1; test: Inhibition of human MDR1 expressed in mouse NIH/3T3 cells assessed as reduction in vinblastine IC50 at 10 uM by MTT assay; assay type: cell-based; conditions: nih3t3, 10 µM; procedure, shortened: as §2
# [12] = target: T1, ATP-dependent translocase ABCB1; test: Potency index, ratio of daunomycin reversal index to compound reversal index for human MDR1 expressed in mouse NIH/3T3 cells at 1 uM; assay type: cell-based; conditions: nih/3t3, 1 µM
# Procedure, shortened: (§3)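 Each RI comes from the MTT dose-response of DNM or VLB (up to 500 ng/mL), with or without modulator.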
# [13] = target: T1, ATP-dependent translocase ABCB1; test: Potency index, ratio of vinblastine reversal index to compound reversal index for human MDR1 expressed in mouse NIH/3T3 cells at 1 uM; assay type: cell-based; conditions: nih/3t3, 1 µM; procedure, shortened: as §3
# T1 sequence (P08183 whole entry): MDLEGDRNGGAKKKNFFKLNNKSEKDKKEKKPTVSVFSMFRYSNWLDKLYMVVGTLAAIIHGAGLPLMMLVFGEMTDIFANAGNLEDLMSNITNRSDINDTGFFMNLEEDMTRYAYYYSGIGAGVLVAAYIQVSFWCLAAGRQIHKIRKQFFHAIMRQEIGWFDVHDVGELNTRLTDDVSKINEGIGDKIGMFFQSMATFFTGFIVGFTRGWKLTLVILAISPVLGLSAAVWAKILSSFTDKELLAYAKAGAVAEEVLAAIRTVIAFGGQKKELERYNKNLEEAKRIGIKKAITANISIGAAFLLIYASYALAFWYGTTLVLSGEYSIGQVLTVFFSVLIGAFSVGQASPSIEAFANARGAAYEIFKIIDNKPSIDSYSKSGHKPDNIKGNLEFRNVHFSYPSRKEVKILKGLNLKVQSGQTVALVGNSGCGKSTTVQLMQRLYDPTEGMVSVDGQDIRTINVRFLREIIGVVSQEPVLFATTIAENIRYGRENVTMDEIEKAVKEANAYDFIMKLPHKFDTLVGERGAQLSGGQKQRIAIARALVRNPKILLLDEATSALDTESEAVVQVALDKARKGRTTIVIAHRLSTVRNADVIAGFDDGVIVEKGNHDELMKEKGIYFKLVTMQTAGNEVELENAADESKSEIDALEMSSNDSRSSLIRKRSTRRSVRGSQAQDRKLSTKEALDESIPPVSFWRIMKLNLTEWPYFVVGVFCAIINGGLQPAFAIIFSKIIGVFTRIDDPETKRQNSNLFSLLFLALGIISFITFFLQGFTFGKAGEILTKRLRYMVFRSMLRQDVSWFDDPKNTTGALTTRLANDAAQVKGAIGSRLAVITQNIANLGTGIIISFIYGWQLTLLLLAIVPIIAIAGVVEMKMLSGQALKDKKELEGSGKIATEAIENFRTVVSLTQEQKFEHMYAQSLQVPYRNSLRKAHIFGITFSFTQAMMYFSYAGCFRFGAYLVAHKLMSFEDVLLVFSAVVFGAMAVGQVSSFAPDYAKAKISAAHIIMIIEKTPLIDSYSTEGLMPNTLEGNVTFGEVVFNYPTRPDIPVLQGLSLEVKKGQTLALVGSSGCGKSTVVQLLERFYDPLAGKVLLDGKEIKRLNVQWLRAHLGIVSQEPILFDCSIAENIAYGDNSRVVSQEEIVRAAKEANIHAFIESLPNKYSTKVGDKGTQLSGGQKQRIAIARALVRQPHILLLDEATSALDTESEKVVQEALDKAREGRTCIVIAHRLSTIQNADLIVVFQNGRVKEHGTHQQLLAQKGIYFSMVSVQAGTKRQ
smiles,measurement,setting,value
CC(=O)O[C@H]1CC[C@](C)(O)[C@]23OC(C)(C)[C@H]([C@H](OC(=O)/C=C/c4ccccc4)[C@H](OC(=O)c4ccccc4)[C@]12C)[C@H]3OC(=O)c1cnccn1,Ki,[1],1.74 µM
same,CC50,[2],> 60 µM
same,CC50,[3],> 60 µM
same,viability at 60 µM,[4],86.2%
same,viability at 60 µM,[5],66.3%
same,fold change (FC),[6],2.3
same,fold change (FC),[7],4
same,fold change (FC),[8],9
same,fold change (FC),[9],3.7
same,fold change (FC),[10],8.8
same,fold change (FC),[11],20.6
CC(=O)O[C@H]1CC[C@](C)(O)[C@]23OC(C)(C)[C@H]([C@H](OC(=O)/C=C/c4ccccc4)[C@H](OC(=O)c4ccccc4)[C@]12C)[C@H]3OC(=O)CCC(=O)N(C(=O)NC1CCCCC1)C1CCCCC1,Ki,[1],0.19 µM
same,CC50,[2],> 60 µM
same,CC50,[3],56.4 µM
same,viability at 60 µM,[4],72.8%
same,fold change (FC),[6],15.8
same,fold change (FC),[7],19.5
same,fold change (FC),[8],24.9
same,fold change (FC),[9],27.4
same,fold change (FC),[10],36.1
same,fold change (FC),[11],90
same,Ratio,[12],3
same,Ratio,[13],3

# Reference: ChEMBL document CHEMBL3774328, “Optimization by Molecular Fine Tuning of Dihydro-β-agarofuran Sesquiterpenoids as Reversers of P-Glycoprotein-Mediated Multidrug Resistance” (J Med Chem, 2016)
